From paper PMC7982424 (Acta Pharmaceutica Sinica. B, 2020)

Columns and labels:
[1] = Microsomal stability assay, mouse liver microsomes; format: in vitro ADME; settings: mouse, pH 7.4
[2] = Microsomal stability assay, human liver microsomes; format: in vitro ADME; settings: human, pH 7.4
HIV-1NL4-3 = assay: Anti-HIV-1 assay in TZM-GFP cells; format: cell-based
In short: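 TZM-GFP cells seeded at 1 × 10^4 per well; after 24 h, medium replaced with test compound at 20 μmol/L, with actives retested at 2 μmol/L. HIV-1NL4-3 (HEK 293FT-transfection stock, MT2-propagated, PEG-concentrated) added at MOI 1 24 h later. After 48 h, GFP-positive cells counted by imaging; inhibition relative to DMSO controls. Duplicates, at least two independent experiments.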

Cytotoxicity assay = format: cell-based; settings: human, TZM-GFP cells
In short: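 TZM-GFP cells were plated at 1 × 10^4 cells per well and exposed continuously to increasing concentrations of test compound for 72 h. Viable cells were counted by XTT. CC50 came from a log(inhibitor) vs normalized response, variable-slope fit for each independent assay, then averaged. Runs were in duplicate across at least two independent experiments; mean ± SD.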

half-life at 1 μmol/L [1]: 3.6 min
half-life at 1 μmol/L [2]: 12 min
SMILES: CN(C(=O)[C@H](Cc1ccccc1)NC(=O)CNC(=O)c1ccccc1)c1cccc(F)c1 [Compound 23, (S)-N-(2-((1-((3-Fluorophenyl)(methyl)amino)-1-oxo-3-phenylpropan-2-yl)amino)-2-oxoethyl)benzamide]
inhibition at 2 µM (HIV-1NL4-3; Human immunodeficiency virus 1, read-out: Inhibition at 2 μmol/L): 3%
inhibition at 20 µM (HIV-1NL4-3; Human immunodeficiency virus 1, read-out: Inhibition at 20 μmol/L): 94%
CC50 at 72 h (Cytotoxicity assay): > 50 µM
